Measurements as given in ChEMBL document CHEMBL1124509, “Synthesis, cytotoxicity, and antiviral activity of certain 7-[(2-hydroxyethoxy)methyl]pyrrolo[2,3-d]pyrimidine nucleosides related to toyocamycin and sangivamycin” (J Med Chem, 1989).

Assays:
[1] = Cytotoxicity against Monkey kidney cells(BSC-1 cells); assay type: cell-based; settings: Cercopithecidae
[2] = tested on: Human alphaherpesvirus 1; experiment: Antiviral activity was determined against Herpes simplex virus type 1 by Plaque-reduction assay; assay type: functional, organism-based
How it was run: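 BSC-1 monolayers (MEM with Earle's salts, 10% FBS) infected with HSV-1 strain S-148, about 100 PFU per 0.2 mL; compound dissolved in overlay medium; plaques counted. IC50 by regression of percent inhibition on log concentration. Acyclovir or ganciclovir positive control, with sets rejected beyond 1.5 SD of control mean.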

[3] = tested on: Human betaherpesvirus 5; experiment: Antiviral activity against Human cytomegalovirus in a plaque-reduction assay; assay type: functional, organism-based
How it was run: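 HFF monolayers (MEM with Earle's salts, 10% FBS) infected with plaque-purified Towne strain HCMV, about 50 PFU per 0.2 mL inoculum; compound dissolved in overlay medium; plaques counted. IC50 from linear regression of percent inhibition against log concentration. Ganciclovir or acyclovir positive control run; sets rejected if control deviated >1.5 SD from its mean.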

[4] = species on record: Homo sapiens; experiment: Cytotoxicity against Normal human diploid cells (human foreskin fibroblasts cells); settings: Fibroblast
[5] = Cytotoxicity against human neoplastic cell line (KB); assay type: cell-based
How it was run: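 KB cells (MEM with Hank's salts, 5% FBS) exposed to compound; incorporation of radioactive precursors, including [3H]dThd, into DNA, RNA and protein measured. An IC50 for each was obtained by regression on log concentration, and the three IC50s were averaged. Averages of two to four experiments.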

[6] = tested on: L1210; experiment: Antiproliferative testing in vitro and its ability to inhibit the growth of L1210 murine leukemia cells determined at a concentration of 100 uM.; assay type: functional, Mus musculus
How it was run: (§1)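 L1210 mouse leukemia cells grown in static suspension culture in Fischer's medium for 3 days with test compound. Growth rate was taken as the slope of semilog cell number versus time, expressed as control doubling time as percent of treated doubling time, i.e. treated growth relative to control.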

[7] = tested on: L1210; experiment: Antiproliferative testing in vitro and its ability to inhibit the growth of L1210 murine leukemia cells determined at a concentration of 10 uM.; design: scale not given: the % may be the effect or the level left
[8] = tested on: L1210; experiment: Antiproliferative testing in vitro and its ability to inhibit the growth of L1210 murine leukemia cells determined at a concentration of 10 uM.; assay type: functional, Mus musculus; design: scale not given: the % may be the effect or the level left; how it was run: as §1

Row | Structure (SMILES) | IC50 [1] | IC50 [2] | IC50 [3] | IC50 [4] | IC50 [5] | Growth rate, % of control [6] | Control [7] | Control [8]
1 | Nc1nc2c(ncn2COC(CO)CO)c(=O)[nH]1 [GANCICLOVIR] | > 100 µM | 2.3 µM | 7.9 µM | > 100 µM | 1000 µM | – | – | –
2 | NC(=NO)c1cn(COCCO)c2ncnc(N)c12 | > 100 µM | > 100 µM | > 100 µM | > 100 µM | – | 89% | – | –
3 | Nc1nc2c(ncn2COCCO)c(=O)[nH]1 [ACYCLOVIR] | > 100 µM | 3.9 µM | – | > 100 µM | > 100 µM | – | – | –
4 | NC(=S)c1cn(COCCO)c2ncnc(N)c12 | > 100 µM | > 100 µM | 11 µM | 100 µM | > 100 µM | – | 93% | –
5 | COC(=N)c1cn(COCCO)c2ncnc(N)c12 | > 100 µM | > 100 µM | > 100 µM | > 100 µM | – | – | – | 108%
6 | NNC(=O)c1cn(COCCO)c2ncnc(N)c12 | > 100 µM | > 100 µM | > 100 µM | > 100 µM | – | 92% | – | –
7 | N#Cc1cn(COCCO)c2ncnc(N)c12 | > 320 µM | > 320 µM | > 100 µM | > 100 µM | > 100 µM | 100% | – | –
8 | NC(=O)c1cn(COCCO)c2ncnc(N)c12 | > 100 µM | > 100 µM | > 320 µM | > 320 µM | > 100 µM | 100% | – | –
9 | CC(=O)OCCOCn1cc(C#N)c2c(N)ncnc21 | > 100 µM | > 100 µM | > 100 µM | > 100 µM | – | – | – | –
10 | Nc1ncnc2c1ccn2COCCO | > 100 µM | > 100 µM | > 100 µM | > 100 µM | > 320 µM | – | – | –
11 | N#Cc1cnc2n(COCCO)cnc(N)c1-2 | > 100 µM | > 100 µM | > 320 µM | > 320 µM | – | – | – | –
